Screening results deposited in PubChem BioAssay by The Scripps Research Institute Molecular Screening Center.
The list is not random: actives were taken first. Their share in the collection is about 2.5%.
Fh CTSL1 inh: cathepsin L1 inhibition, PFM18AAP counter-screen; hit rate 0.49% among 300,000; inhibition, % at 5.96 µM; recombinant F. hepatica cathepsin L1, Z-Leu-Arg-MCA fluorescence;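 active means inhibition above the mean of all tested compounds plus 3 SD, set per screening campaign, cut at about 17% in these data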
GSTO1 inh: blocks human GSTO1 in RBBP9 counter-screen; AID 1974; hit rate 1.1% among 300,000; P78417; recombinant GSTO1, activity-based probe fluorescence polarization; inhibition, % at 5.96 µM;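 active means inhibition above the campaign mean inhibition plus 3 SD, cut at about 35% in these data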
TDP2 absorb: blocks human TDP2 phosphodiesterase activity. inhibition, % at 12.8 µM. O95551. recombinant TDP2, T5PNP hydrolysis, p-nitrophenol absorbance 415 nm. AID 720702. hit rate 0.34% among 370,000;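 active means inhibition above the mean of all tested compounds plus 3 SD, set per campaign, cut at about 25% in these data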
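Material: recombinant human TDP2; quantity: TDP2 enzyme at 120 nM final; medium: Tris-HCl pH 7.5 with MgCl2; compound: single concentration, 12.8 µM nominal, with 1% DMSO; incubation: 2 h enzyme incubation at 37 °C; signal: epi absorbance; measure: percent inhibition; benchmarks: high control without enzyme, low control DMSO plus TDP2; repeats: singlicate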
PAD4 FP inh: blocks human protein arginine deiminase 4; hit rate 0.41% among 330,000; inhibition, % at 6.36 µM; Q9UM07; AID 485272; recombinant PAD4, RCA probe fluorescence polarization;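 active means percent inhibition above a cutoff equal to the mean of all tested compounds plus 3 SD, cut at about 15% in these data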
Target sequence (Q9UM07 whole entry, looked up): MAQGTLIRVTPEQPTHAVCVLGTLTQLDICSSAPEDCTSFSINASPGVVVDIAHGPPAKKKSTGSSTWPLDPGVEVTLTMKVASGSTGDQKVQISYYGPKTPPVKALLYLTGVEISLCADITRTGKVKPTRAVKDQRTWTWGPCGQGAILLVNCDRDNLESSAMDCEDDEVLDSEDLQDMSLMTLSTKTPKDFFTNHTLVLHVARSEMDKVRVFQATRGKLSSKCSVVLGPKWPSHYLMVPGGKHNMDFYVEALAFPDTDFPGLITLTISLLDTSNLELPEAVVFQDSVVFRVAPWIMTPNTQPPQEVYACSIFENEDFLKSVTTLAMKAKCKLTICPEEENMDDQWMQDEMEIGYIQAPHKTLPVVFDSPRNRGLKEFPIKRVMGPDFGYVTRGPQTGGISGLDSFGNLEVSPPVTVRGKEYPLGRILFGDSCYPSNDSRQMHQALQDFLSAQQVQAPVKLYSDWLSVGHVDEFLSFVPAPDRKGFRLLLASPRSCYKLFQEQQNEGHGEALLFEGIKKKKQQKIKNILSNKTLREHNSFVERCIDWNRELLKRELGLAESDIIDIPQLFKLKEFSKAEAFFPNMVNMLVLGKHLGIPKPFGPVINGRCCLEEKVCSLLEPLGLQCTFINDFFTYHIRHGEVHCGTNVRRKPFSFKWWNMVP
PRMT1 inh: blocks human protein arginine methyltransferase 1. AID 652257. recombinant PRMT1, activity-based probe fluorescence polarization. hit rate 1.3% among 370,000. Q99873. inhibition, % at 2.79 µM;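 active means inhibition above about 21% made by adding two undisclosed values, limit read from the data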
GSTO1 inh conf: GSTO1 (human) inhibition, confirmation; shares compounds with GSTO1 inh; recombinant GSTO1, probe fluorescence polarization; inhibition, % at 5.96 µM; hit rate 54% among 2,400; AID 2176;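 active means inhibition above the primary screen's cutoff, its mean inhibition plus 3 SD, cut at about 35% in these data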;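 further: loss of polarization as inhibitors block binding of rhodamine sulfonate ester activity probe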
GSTO1 recomb ABPP: GSTO1 (human) inhibition by gel ABPP | shares compounds with GSTO1 inh | recombinant GSTO1, gel ABPP SE-Rh probe fluorescence | inhibition, % at 1 µM | hit rate 30% among 130;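 active means inhibition of the enzyme GSTO1 above about 75%, limit read from the data; inactive means inhibition below that limit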
Numbers stand for hits; n = inactive; x = no result given.

SMILES | Fh CTSL1 inh | GSTO1 inh | TDP2 absorb | PAD4 FP inh | PRMT1 inh | GSTO1 inh conf | others
Oc1ccc(O)c(/C(=N/Nc2ccccc2)c2ccccc2)c1 | n | 40 | x | n | x | n
CC(NC(=O)C1CC1)C(c1cccs1)N1CCOCC1 (stereo unspecified) | n | 85.0 | n | n | n | n
Cc1ccc(N(CC2CO2)S(=O)(=O)c2ccccc2[N+](=O)[O-])cc1 (stereo unspecified) | n | 87 | n | n | n | 97 | GSTO1 recomb ABPP=n
O=C(NNc1cc(Br)c(O)c(Br)c1)c1ccccc1 | n | 65 | n | n | 23 | n
Cn1c2ccccc2c2ncn(Cc3ccco3)c(=O)c21 | n | n | n | n | n | x
Cc1ccc(SCc2[nH]nc3c2C(c2ccco2)C(C#N)=C(N)O3)cc1 (stereo unspecified) | n | 37 | n | n | n | x
O=C(O)CN1C(=O)/C(=C\c2cccc(OCc3ccccc3)c2)SC1=S | n | 40 | n | n | 30 | n
CCO[C@H]1OC(C(N)=O)=C[C@@H](c2ccc(Br)cc2)[C@@H]1CCCO | n | n | n | n | n | x
O=C(CCl)N(c1ccccc1)c1c[nH]c2ccccc12 | n | 70 | n | n | n | 78 | GSTO1 recomb ABPP=n
O=C(N=C1N(CC2CC2)CC2(C=C3CCCCC3n3c(=O)n(-c4ccccc4)c(=O)n32)N1C(=O)OCc1ccccc1)c1ccccc1 (stereo unspecified) | x | x | n | x | n | x
COC(=O)[C@H](CC(C)C)N(Cc1cn(Cc2ccc(C)cc2)nn1)S(=O)(=O)c1ccc(F)cc1Br | x | x | n | x | n | x
O=[N+]([O-])c1ccccc1S(=O)(=O)N(CC1CO1)c1ccccc1 (stereo unspecified) | n | 98 | n | n | n | 100 | GSTO1 recomb ABPP=n
CCOc1ccc(N2C(=O)CC(N3CCN(C(=O)CN4CCCC4)CC3)C2=O)cc1 (stereo unspecified) | n | n | n | n | n | x
Cc1ccc(S(=O)(=O)n2ccc(-c3c(-c4ccc(Cl)cc4)noc3C)n2)cc1 | x | x | n | x | n | x
CCOC(=O)[C@@]12CN(C(=O)OC(C)(C)C)CC=C1N(Cc1ccc(OC)cc1)C(=O)[C@H]2CC(=O)NCCc1ccccc1OC | x | x | n | x | n | x
C=CCOC(=O)N[C@H](c1ccc(-c2ccccc2)cc1)[C@H](C)/C=C/CC(=O)OC | x | x | n | x | n | x
Cc1ccc(S(=O)(=O)N(CC2CO2)c2ccccc2[N+](=O)[O-])cc1 (stereo unspecified) | n | 78 | n | n | n | 93 | GSTO1 recomb ABPP=n
Cc1ccc(O)c(N=CC2=C(O)c3ccccc3C2=O)c1 | n | 68 | n | n | n | n
O=C1CC(NC(=O)C(F)(F)F)=NN1c1ccccc1 | n | 44.3 | n | n | n | n
O=C(N/N=C/c1ccc([N+](=O)[O-])cc1)c1ccc(NS(=O)(=O)c2cccs2)cc1 | x | x | n | n | n | x
N#Cc1c(N)c(C#N)c(-c2ccc(O)cc2)c2c1CCCC2 | n | n | n | n | n | x
Cc1ccc(C(C(=O)NCC2CCCO2)N(C(=O)c2snc(C(N)=O)c2N)c2ccccc2F)o1 (stereo unspecified) | 19 | n | n | n | n | x
COCCN(CC(=O)NC1CCCCC1)C(=O)/C=C/C(=O)c1ccc(OC)cc1O | x | x | n | x | n | x
CCCCC(Sc1nc(N)c(NC(=O)c2ccc(OCC)cc2)c(=O)[nH]1)C(=O)O (stereo unspecified) | n | n | n | n | n | x
COc1ccc(NS(=O)(=O)c2ccc3c(c2)oc(=O)n3C)cc1Cl | n | 51 | n | n | n | 57
SMILES | Fh CTSL1 inh | GSTO1 inh | TDP2 absorb | PAD4 FP inh | PRMT1 inh | GSTO1 inh conf | others
Cc1ccc(-c2nnc(SCC(=O)Nc3ccc4c(c3)OCCO4)n2-c2ccc(Cl)cc2)cc1 | x | x | n | x | n | x
Cc1ccc(S(=O)(=O)NCC2CN(S(=O)(=O)c3ccc(C)cc3)c3ccccc3C(=O)N2c2ccc(F)cc2)cc1 (stereo unspecified) | x | x | n | x | n | x
COc1ccc(NC(=O)N(CCc2c(C)[nH]c3ccccc23)Cc2cccs2)cc1OC | x | x | n | x | n | x
N#Cc1cc(-c2ccccc2)nn1-c1ccccc1 | n | n | n | n | 22.9 | x
O=C(N/N=C/c1c[nH]c2ccccc12)c1ccc(O)c(O)c1 | n | 40 | n | n | n | n
CCC(=O)Nc1ccc(NC(=O)CSc2nnnn2-c2ccc3c(c2)OCCO3)cc1 | n | n | n | n | n | x
Oc1ccc(-c2ccccc2F)c2cccnc12 | x | x | n | x | n | x
O=C(Nc1cccc(F)c1)/C(=C\c1cccnc1)NC(=O)c1ccco1 | n | n | n | n | n | x
COc1ccc(C(OCC2CO2)c2ccc(OC)cc2)cc1 (stereo unspecified) | n | 82 | x | n | x | 92 | GSTO1 recomb ABPP=n
COC(=O)C1CN(Cc2ccc(C)cc2)CCS(=O)(=O)N1Cc1cn(Cc2ccccc2)nn1 (stereo unspecified) | x | x | n | x | n | x
Cc1cccc(CN2CCN(C(=O)CCl)CC2)c1 | n | 96 | n | n | n | 99 | GSTO1 recomb ABPP=n
CC(C)N1CC2=C(OC(N)=C(C#N)C2c2cccnc2)/C(=C/c2cccnc2)C1 (stereo unspecified) | n | n | n | 15.7 | n | x
COc1ccc(NC(=S)NC2CCN(Cc3ccccc3)CC2)cc1OC | n | n | n | n | n | x
Cc1ccc(S(=O)(=O)N(C)C[C@@H]2OCc3ccccc3-c3c(n(C)c4ccccc34)C(=O)N([C@H](C)CO)C[C@@H]2C)cc1 | x | x | n | x | n | x
Cc1ccccc1N=Cc1cccc(O)c1O | n | 69.6 | x | n | x | n
S=c1[nH]nc(-c2cc(-c3ccccc3)n[nH]2)n1/N=C/c1ccccc1 | n | n | n | n | n | x
CCS(=O)(=O)NCc1ccc2[nH]c3c(c2c1)CCCC3 | n | 46 | x | n | x | 60
CCOC(=O)c1c(NC(=O)CCl)sc(CN(C)C)c1-c1ccccc1 | 22 | 77 | n | n | n | 91
COc1ccc(NC(=O)CCN2CCN(S(=O)(=O)c3ccc(Br)cc3)CC2)cc1 | n | 71 | n | n | n | n
COC(=O)[C@]12C[C@H](CC(=O)NCCCCc3ccccc3)C(=O)N(Cc3ccc(Cl)cc3Cl)C1=C[C@H](C(C)(C)C)O[C@@H]2C | x | x | n | x | n | x
COc1ccc(-c2oc(NC(=O)CCl)c(C#N)c2-c2ccc(OC)cc2)cc1 | 61.1 | 76.0 | n | n | n | 86.3
O=C1c2ccccc2C(=O)c2c(Nc3ccc(CCO)cc3)ccc(O)c21 | n | 39 | n | n | n | x
C=CCN1C(=O)c2cccc3c(N4CCCCC4)ccc(c23)C1=O | n | n | n | n | n | x
COC(=O)C1CN(Cc2ccc(C)cc2)CCS(=O)(=O)N1Cc1cn(Cc2ccc(F)cc2)nn1 (stereo unspecified) | x | x | n | x | n | x
O=C(/C=C/C=C/c1ccccc1)CC1(O)C(=O)N(CCc2ccccc2)c2ccccc21 (stereo unspecified) | 18 | n | n | n | n | x
Cc1ccc(NC(=O)CCl)c(C)c1 | n | 82 | n | n | n | 91
O=C(COCc1ccccc1)N1CC[C@H]2[C@H](CCCN2Cc2ccc(F)cc2)C1 | x | x | n | x | n | x
